Data published in ChEMBL document CHEMBL5724801, “EUbOPEN Chemogenomics Library - Multiplex” (2024).
Several values for one entry are separate records, joined by “and”; a condition that tells them apart may be missing. Identical values can stand only once.

System: HEK-293T
Assay: Multiplex assay against HEK293T
Assay type: toxicity, cell-based
Conditions: human
Method in brief: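 Phenotypes for tubulin, mitochondrial mass and membrane permeability are expressed as per cents of healthy-nucleus cells. Cells were stained live at seeding with Hoechst33342, BioTracker Green Microtubule Cytoskeleton Dye, MitoTracker Red and Annexin V Alexa Fluor 680, then imaged after compound addition on a CQ1 microscope at 37°C and 5% CO2. Machine-learning gating in CellPathfinder separated Hoechst high-intensity objects from normal cells, divided normal cells by nuclear state (healthy, pyknosed, fragmented) and divided pyknosed cells into mitotic or apoptotic.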

[1] = 12 h, 1 µM, compound concentration 1 uM
[2] = 12 h, 10 µM, compound concentration 10 uM
[3] = 24 h, 1 µM, compound concentration 1 uM
[4] = 24 h, 10 µM, compound concentration 10 uM
[5] = 48 h, 1 µM, compound concentration 1 uM
[6] = 48 h, 10 µM, compound concentration 10 uM

## N#Cc1cc(F)cc(-c2nc(-c3ccc(F)cn3)no2)c1
[1]
  Population Apoptotic (%): 38% and 64%
  Population Fragmented Nuclei (%): 10% and 6%
  Population Healthy Nuclei (%): 76% and 77%
  Population Hoechst High Intensity Objects (%): 5% and 8%
  Population Membrane Permeable-Phenotype (%): 0%
  Population Mitochondria Different-Phenotype (%): 41% and 55%
  Population Mitotic Cells (%): 61% and 36%
  Population Normal (%): 95% and 91%
  Population Pyknosed Nuclei (%): 12% and 15%
  Population Tubulin-Different-Phenotype (%): 25% and 22%
  Total Cell Count: 280 and 342
[2]
  Population Apoptotic (%): 45%
  Population Fragmented Nuclei (%): 10% and 8%
  Population Healthy Nuclei (%): 73% and 77%
  Population Hoechst High Intensity Objects (%): 4% and 10%
  Population Membrane Permeable-Phenotype (%): 0%
  Population Mitochondria Different-Phenotype (%): 51% and 61%
  Population Mitotic Cells (%): 55% and 54%
  Population Normal (%): 95% and 89%
  Population Pyknosed Nuclei (%): 16% and 13%
  Population Tubulin-Different-Phenotype (%): 29% and 22%
  Total Cell Count: 383 and 269
[3]
  Population Apoptotic (%): 43% and 48%
  Population Fragmented Nuclei (%): 9% and 7%
  Population Healthy Nuclei (%): 77% and 82%
  Population Hoechst High Intensity Objects (%): 6% and 7%
  Population Membrane Permeable-Phenotype (%): 0%
  Population Mitochondria Different-Phenotype (%): 19% and 36%
  Population Mitotic Cells (%): 56% and 51%
  Population Normal (%): 93% and 92%
  Population Pyknosed Nuclei (%): 12% and 9%
  Population Tubulin-Different-Phenotype (%): 12% and 15%
  Total Cell Count: 353 and 463
[4]
  Population Apoptotic (%): 41% and 39%
  Population Fragmented Nuclei (%): 10%
  Population Healthy Nuclei (%): 74% and 79%
  Population Hoechst High Intensity Objects (%): 4% and 8%
  Population Membrane Permeable-Phenotype (%): 0%
  Population Mitochondria Different-Phenotype (%): 34% and 40%
  Population Mitotic Cells (%): 58% and 60%
  Population Normal (%): 95% and 91%
  Population Pyknosed Nuclei (%): 14% and 9%
  Population Tubulin-Different-Phenotype (%): 18% and 12%
  Total Cell Count: 479 and 363
[5]
  Population Apoptotic (%): 35% and 27%
  Population Fragmented Nuclei (%): 15% and 11%
  Population Healthy Nuclei (%): 77% and 81%
  Population Hoechst High Intensity Objects (%): 1% and 0%
  Population Membrane Permeable-Phenotype (%): 1%
  Population Mitochondria Different-Phenotype (%): 16% and 18%
  Population Mitotic Cells (%): 64% and 72%
  Population Normal (%): 98% and 99%
  Population Pyknosed Nuclei (%): 6%
  Population Tubulin-Different-Phenotype (%): 11% and 10%
  Total Cell Count: 585 and 715
[6]
  Population Apoptotic (%): 39% and 48%
  Population Fragmented Nuclei (%): 16%
  Population Healthy Nuclei (%): 75% and 77%
  Population Hoechst High Intensity Objects (%): 1% and 4%
  Population Membrane Permeable-Phenotype (%): 1%
  Population Mitochondria Different-Phenotype (%): 18% and 22%
  Population Mitotic Cells (%): 60% and 51%
  Population Normal (%): 98% and 95%
  Population Pyknosed Nuclei (%): 8% and 5%
  Population Tubulin-Different-Phenotype (%): 9% and 11%
  Total Cell Count: 643 and 501

## Cc1noc(-c2ccc(-c3ccc(CC(=O)O)cc3)cc2)c1NC(=O)O[C@H](C)c1ccccc1Cl
[1]
  Population Apoptotic (%): 29% and 59%
  Population Fragmented Nuclei (%): 7% and 4%
  Population Healthy Nuclei (%): 79% and 77%
  Population Hoechst High Intensity Objects (%): 5% and 11%
  Population Membrane Permeable-Phenotype (%): 0%
  Population Mitochondria Different-Phenotype (%): 38% and 69%
  Population Mitotic Cells (%): 70% and 40%
  Population Normal (%): 94% and 88%
  Population Pyknosed Nuclei (%): 13% and 17%
  Population Tubulin-Different-Phenotype (%): 29% and 28%
  Total Cell Count: 403 and 296
[2]
  Population Apoptotic (%): 51% and 41%
  Population Fragmented Nuclei (%): 11% and 8%
  Population Healthy Nuclei (%): 68% and 72%
  Population Hoechst High Intensity Objects (%): 7% and 14%
  Population Membrane Permeable-Phenotype (%): 0%
  Population Mitochondria Different-Phenotype (%): 72% and 69%
  Population Mitotic Cells (%): 48% and 58%
  Population Normal (%): 92% and 85%
  Population Pyknosed Nuclei (%): 20% and 18%
  Population Tubulin-Different-Phenotype (%): 65% and 34%
  Total Cell Count: 295 and 341
[3]
  Population Apoptotic (%): 22% and 40%
  Population Fragmented Nuclei (%): 10% and 9%
  Population Healthy Nuclei (%): 79% and 80%
  Population Hoechst High Intensity Objects (%): 5% and 7%
  Population Membrane Permeable-Phenotype (%): 0%
  Population Mitochondria Different-Phenotype (%): 23% and 42%
  Population Mitotic Cells (%): 77% and 60%
  Population Normal (%): 94% and 92%
  Population Pyknosed Nuclei (%): 9%
  Population Tubulin-Different-Phenotype (%): 17% and 20%
  Total Cell Count: 570 and 378
[4]
  Population Apoptotic (%): 39% and 32%
  Population Fragmented Nuclei (%): 7% and 9%
  Population Healthy Nuclei (%): 76% and 75%
  Population Hoechst High Intensity Objects (%): 8% and 16%
  Population Membrane Permeable-Phenotype (%): 1% and 0%
  Population Mitochondria Different-Phenotype (%): 58% and 53%
  Population Mitotic Cells (%): 60% and 68%
  Population Normal (%): 91% and 83%
  Population Pyknosed Nuclei (%): 16% and 15%
  Population Tubulin-Different-Phenotype (%): 47% and 38%
  Total Cell Count: 352 and 390
[5]
  Population Apoptotic (%): 17% and 35%
  Population Fragmented Nuclei (%): 11% and 12%
  Population Healthy Nuclei (%): 82% and 76%
  Population Hoechst High Intensity Objects (%): 4%
  Population Membrane Permeable-Phenotype (%): 1% and 0%
  Population Mitochondria Different-Phenotype (%): 20% and 34%
  Population Mitotic Cells (%): 82% and 64%
  Population Normal (%): 95%
  Population Pyknosed Nuclei (%): 5% and 10%
  Population Tubulin-Different-Phenotype (%): 14% and 21%
  Total Cell Count: 930 and 494
[6]
  Population Apoptotic (%): 38% and 46%
  Population Fragmented Nuclei (%): 10% and 13%
  Population Healthy Nuclei (%): 79% and 74%
  Population Hoechst High Intensity Objects (%): 6% and 10%
  Population Membrane Permeable-Phenotype (%): 0% and 1%
  Population Mitochondria Different-Phenotype (%): 40% and 35%
  Population Mitotic Cells (%): 61% and 53%
  Population Normal (%): 93% and 89%
  Population Pyknosed Nuclei (%): 10% and 11%
  Population Tubulin-Different-Phenotype (%): 33% and 25%
  Total Cell Count: 445 and 508
